ChEMBL document CHEMBL1145901, “A novel ergot alkaloid as a 5-HT(1A) inhibitor produced by Dicyma sp” (J Med Chem, 2003)

Key:
[1] = molecular target: T1, 5-hydroxytryptamine receptor 1A (Homo sapiens) (UniProt P08908); assay: Intrinsic activity for human 5-hydroxytryptamine 1A receptors HEK 293 cell membranes using [35S]GTP gamma-S; format: functional; details: HEK293
T1 sequence (whole entry): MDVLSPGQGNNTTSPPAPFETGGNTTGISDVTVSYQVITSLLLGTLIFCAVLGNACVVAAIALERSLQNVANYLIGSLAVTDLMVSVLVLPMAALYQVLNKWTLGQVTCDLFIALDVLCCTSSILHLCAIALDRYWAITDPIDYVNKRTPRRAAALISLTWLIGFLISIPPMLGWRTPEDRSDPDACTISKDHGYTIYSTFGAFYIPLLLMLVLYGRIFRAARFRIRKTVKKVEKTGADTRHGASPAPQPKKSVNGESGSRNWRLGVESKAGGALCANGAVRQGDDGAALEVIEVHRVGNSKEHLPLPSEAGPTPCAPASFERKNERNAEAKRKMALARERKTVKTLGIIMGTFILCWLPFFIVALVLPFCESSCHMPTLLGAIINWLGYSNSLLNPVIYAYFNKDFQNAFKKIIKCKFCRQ
Outline: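 Membranes from 10^6 HEK293 cells were preincubated with compound for 30 min at 30 °C in 20 mM HEPES pH 7.4 with 3 mM MgCl2, 100 mM NaCl, 10 μM GDP and 0.2 mM ascorbate. [35S]GTPγS (100 pM assay concentration) was then added for 30 min at 30 °C. Nonspecific binding used unlabeled GTPγS. Samples were filtered on GF/B and counted by scintillation. Intrinsic activity is relative to 5-HT; four to seven independent experiments.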

[2] = molecular target: T2, 5-hydroxytryptamine receptor 2A (Homo sapiens, UniProt P28223); assay: Binding affinity against 5-hydroxytryptamine 2A receptor human cloned receptorswithouteffect in HEK 293 cells using [3H]ketanserin as radioligand; format: cell-based, HEK293
T2 sequence (P28223 whole entry): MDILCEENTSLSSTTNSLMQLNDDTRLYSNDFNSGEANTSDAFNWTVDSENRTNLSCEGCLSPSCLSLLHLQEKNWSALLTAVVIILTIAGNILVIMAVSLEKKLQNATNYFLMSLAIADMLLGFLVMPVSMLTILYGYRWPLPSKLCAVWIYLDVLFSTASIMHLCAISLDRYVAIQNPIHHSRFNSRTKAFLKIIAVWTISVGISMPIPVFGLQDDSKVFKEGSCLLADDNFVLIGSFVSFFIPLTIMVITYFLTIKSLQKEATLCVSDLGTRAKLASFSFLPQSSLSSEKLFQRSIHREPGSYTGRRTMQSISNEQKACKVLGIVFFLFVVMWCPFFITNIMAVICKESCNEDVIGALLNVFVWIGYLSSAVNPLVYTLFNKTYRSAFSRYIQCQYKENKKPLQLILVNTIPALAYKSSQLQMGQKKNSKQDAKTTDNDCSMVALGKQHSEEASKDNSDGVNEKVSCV

[3] = molecular target: T3, 5-hydroxytryptamine receptor 1A (Homo sapiens, UniProt P08908); assay: (§1) Binding affinity against human 5-hydroxytryptamine 1A receptors HEK 293 cell membranes using [35S]GTP gamma-S; format: functional, HEK293
T3 sequence (P08908 whole entry): T1 sequence (whole entry)

[4] = molecular target: T1, 5-hydroxytryptamine receptor 1A (Homo sapiens); assay: as §1; format: functional; details: HEK293
[5] = molecular target: T4, 5-hydroxytryptamine receptor 1B (Homo sapiens, UniProt P28222); assay: Binding affinity against cloned human 5-hydroxytryptamine 1B receptor in CHO cells using [3H]5-CT as radioligand; format: cell-based
T4 sequence (P28222 whole entry): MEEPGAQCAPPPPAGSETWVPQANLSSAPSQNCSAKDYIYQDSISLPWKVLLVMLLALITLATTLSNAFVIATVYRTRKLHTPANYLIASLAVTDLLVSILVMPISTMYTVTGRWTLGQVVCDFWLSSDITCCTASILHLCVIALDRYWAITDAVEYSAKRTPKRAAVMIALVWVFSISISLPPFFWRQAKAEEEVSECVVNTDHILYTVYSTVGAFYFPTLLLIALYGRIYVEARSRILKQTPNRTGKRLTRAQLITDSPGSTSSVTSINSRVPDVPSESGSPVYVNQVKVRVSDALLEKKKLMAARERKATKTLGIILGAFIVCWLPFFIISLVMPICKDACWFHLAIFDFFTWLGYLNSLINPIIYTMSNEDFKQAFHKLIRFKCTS

[6] = molecular target: 5-hydroxytryptamine receptor 7 (Homo sapiens, UniProt P34969); assay: Binding affinity against 5-hydroxytryptamine 7 human receptors
Chain of 5-hydroxytryptamine receptor 7 (P34969 whole entry): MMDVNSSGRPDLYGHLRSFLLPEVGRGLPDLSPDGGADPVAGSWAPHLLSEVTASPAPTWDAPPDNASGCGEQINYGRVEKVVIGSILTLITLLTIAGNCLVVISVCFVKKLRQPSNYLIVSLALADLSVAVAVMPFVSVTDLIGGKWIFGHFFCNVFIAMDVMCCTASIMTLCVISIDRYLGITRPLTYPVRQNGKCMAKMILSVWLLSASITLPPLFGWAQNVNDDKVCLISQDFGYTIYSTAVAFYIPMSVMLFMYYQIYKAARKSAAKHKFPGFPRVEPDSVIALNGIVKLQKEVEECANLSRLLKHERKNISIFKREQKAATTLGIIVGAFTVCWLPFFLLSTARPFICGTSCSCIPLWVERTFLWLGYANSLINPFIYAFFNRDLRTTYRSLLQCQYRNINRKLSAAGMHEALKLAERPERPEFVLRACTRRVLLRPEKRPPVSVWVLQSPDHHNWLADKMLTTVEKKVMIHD

[7] = molecular target: T3, 5-hydroxytryptamine receptor 1A; assay: Binding affinity against 5-hydroxytryptamine 1A human cloned receptors in HEK293 cells using [3H]8-OH-DPAT as radioligand; format: cell-based
[8] = molecular target: T5, 5-hydroxytryptamine receptor 2C (Homo sapiens, UniProt P28335); assay: Binding affinity against 5-hydroxytryptamine 2C receptor human cloned receptorswithouteffect in HEK 293 cells using [3H]mesulergine as radioligand; format: cell-based, HEK293
T5 sequence (P28335 whole entry): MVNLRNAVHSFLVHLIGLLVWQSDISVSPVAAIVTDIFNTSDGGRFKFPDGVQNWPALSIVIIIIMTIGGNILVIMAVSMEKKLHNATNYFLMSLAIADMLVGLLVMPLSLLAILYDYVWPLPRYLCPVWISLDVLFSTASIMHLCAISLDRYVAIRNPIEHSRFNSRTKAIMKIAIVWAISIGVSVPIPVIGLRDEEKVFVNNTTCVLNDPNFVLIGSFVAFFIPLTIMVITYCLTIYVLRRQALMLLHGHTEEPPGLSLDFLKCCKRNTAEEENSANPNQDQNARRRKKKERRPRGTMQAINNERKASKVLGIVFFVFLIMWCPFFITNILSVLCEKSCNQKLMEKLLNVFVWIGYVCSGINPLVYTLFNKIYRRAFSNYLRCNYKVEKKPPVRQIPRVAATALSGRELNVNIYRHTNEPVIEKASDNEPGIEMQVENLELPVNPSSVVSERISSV
Outline: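 Filtration binding on membranes from cells stably expressing the human cloned receptor, homogenized in ice-cold 50 mM Tris (pH 7.7). Assay buffer was 50 mM Tris-HCl pH 7.4 with 0.1% ascorbic acid, 10 μM pargyline, 0.5 mM EDTA and 10 mM MgCl2. Compound in DMSO was preincubated 15 min at room temperature, then radioligand was added for 30-45 min at 37 °C. Read-out was scintillation counting. IC50 came from a four-parameter logistic fit and Ki from Cheng-Prusoff; values are the mean of at least two determinations.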

D(2) dopamine receptor = D(2) dopamine receptor (Homo sapiens, UniProt P14416); assay: Binding affinity against human Dopamine receptor D2 in CHO cells using [125I]iodosulpiride; format: cell-based
Chain of D(2) dopamine receptor (P14416 whole entry): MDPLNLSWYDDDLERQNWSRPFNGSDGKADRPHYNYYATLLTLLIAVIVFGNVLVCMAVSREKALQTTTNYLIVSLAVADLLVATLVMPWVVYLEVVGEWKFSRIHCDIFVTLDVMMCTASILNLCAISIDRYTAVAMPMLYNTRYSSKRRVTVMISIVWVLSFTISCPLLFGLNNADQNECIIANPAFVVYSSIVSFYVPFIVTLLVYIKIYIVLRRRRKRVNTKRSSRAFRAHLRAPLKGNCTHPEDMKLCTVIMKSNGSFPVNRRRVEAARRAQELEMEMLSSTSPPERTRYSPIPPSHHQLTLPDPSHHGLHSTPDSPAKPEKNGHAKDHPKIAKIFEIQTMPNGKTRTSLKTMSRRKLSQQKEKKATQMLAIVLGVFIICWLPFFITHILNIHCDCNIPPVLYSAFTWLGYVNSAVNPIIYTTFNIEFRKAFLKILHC

[9] = molecular target: 5-hydroxytryptamine receptor 6 (Homo sapiens, UniProt P50406); assay: Binding affinity against 5-hydroxytryptamine 6 human cloned receptors in HeLa cells using [3H]LSD as radioligand; format: cell-based
Chain of 5-hydroxytryptamine receptor 6 (P50406 whole entry): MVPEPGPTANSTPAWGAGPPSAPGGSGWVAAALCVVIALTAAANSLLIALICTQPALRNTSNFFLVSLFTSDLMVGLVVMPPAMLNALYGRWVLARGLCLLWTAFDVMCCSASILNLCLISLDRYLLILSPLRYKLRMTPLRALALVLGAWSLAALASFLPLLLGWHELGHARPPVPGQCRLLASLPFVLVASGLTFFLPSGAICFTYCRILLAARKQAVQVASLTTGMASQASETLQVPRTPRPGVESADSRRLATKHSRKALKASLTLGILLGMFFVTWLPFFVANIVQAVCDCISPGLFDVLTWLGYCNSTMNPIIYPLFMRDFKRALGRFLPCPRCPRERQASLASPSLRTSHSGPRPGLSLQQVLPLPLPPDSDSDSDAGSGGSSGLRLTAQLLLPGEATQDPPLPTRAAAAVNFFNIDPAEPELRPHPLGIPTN

[10] = molecular target: T4, 5-hydroxytryptamine receptor 1B; assay: Binding affinity against human 5-hydroxytryptamine 1B receptor cloned receptors in CHO cells; format: cell-based
Outline: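 Human 5-HT1B-expressing CHO cell membranes were homogenized in ice-cold 50 mM Tris (pH 7.7) and stored at -70 °C. They were resuspended in 50 mM Tris-HCl pH 7.4 containing 0.1% ascorbate, 10 μM pargyline, 0.5 mM EDTA and 10 mM MgCl2. Compound in DMSO was preincubated with membranes for 15 min at RT. [3H]-5-CT (added from 10 nM) was then incubated 30-45 min at 37 °C. Samples were filtered and counted by scintillation. Nonspecific binding used 5-HT. IC50 came from a four-parameter fit; Ki by Cheng-Prusoff. Results are means of ≥2 determinations.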

[11] = molecular target: T2, 5-hydroxytryptamine receptor 2A; assay: Binding affinity against 5-hydroxytryptamine 2A receptor human cloned receptors in HEK 293 cells using [3H]ketanserin as radioligand; format: cell-based, HEK293
[12] = molecular target: T3, 5-hydroxytryptamine receptor 1A; assay: Binding affinity against 5-hydroxytryptamine 1A human cloned receptors in HEK293 cells; format: cell-based
Outline: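 Human 5-HT1A stably expressed in HEK 293 cells. Membranes were homogenised in ice-cold 50 mM Tris (pH 7.7 at 25 °C) and stored at -70 °C. Binding was measured as displacement of [3H]-8-OH-DPAT. IC50 came from a four-parameter logistic fit of cpm and was converted to Ki by Cheng-Prusoff. Values are the mean of at least two determinations.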

[13] = molecular target: T4, 5-hydroxytryptamine receptor 1B; assay: Binding affinity against human 5-hydroxytryptamine 1B receptor cloned receptors in CHO cells using [3H]5-CT as radioligand; format: cell-based
Outline: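 Membranes from CHO cells expressing human 5-HT1B, in 50 mM Tris-HCl pH 7.4 with 0.1% ascorbate, 10 μM pargyline, 0.5 mM EDTA and 10 mM MgCl2. Compound in DMSO was preincubated 15 min at RT, then 10 nM stock [3H]-5-CT was added for 30-45 min at 37 °C. Filtration on PEI-treated GF/C, scintillation counting; 200 μM 5-HT (stock) defined nonspecific binding. Four-parameter IC50, Cheng-Prusoff Ki, mean of at least two determinations.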

[14] = molecular target: T5, 5-hydroxytryptamine receptor 2C; assay: Binding affinity against 5-hydroxytryptamine 2C receptor human cloned receptors in HEK 293 cells using [3H]mesulergine as radioligand; format: cell-based, HEK293

| Structure (SMILES) | Intrinsic activity [1] | EC50 [3] | Emax [4] | Stimulation [4] | Ki [6] | Ki [9] | Ki [11] | other results |
| --- | --- | --- | --- | --- | --- | --- | --- | --- |
| NCCc1c[nH]c2ccc(O)cc12 | 1 | – | – | – | – | – | – | – |
| CC(C)C[C@H]1C(=O)N[C@@H](Cc2ccccc2)[C@]2(O)O[C@@](C)(NC(=O)[C@@H]3C=C4c5cccc6[nH]cc(c56)C[C@H]4N(C)C3)C(=O)N12 | 1.11 | 2 nM | 229 | 138 | 6.31 nM | 50.1 nM | – | Ki [2]: 15.8 nM; Ki [5]: 3.16 nM; Ki [7]: 0.0631 nM; Ki [8]: 15.8 nM; Ki (D(2) dopamine receptor): 3.16 nM |
| NCCc1c[nH]c2ccc(C(N)=O)cc12 | – | – | – | – | – | 1000 nM | > 5010 nM | Ki [10]: 1.26 nM |
| CN1CCN(c2cc3c(cc2Cl)CCN3C(=O)Nc2ccc(-c3ccncc3)c3ccccc23)CC1 | 0.33 | 19.1 nM | 144 | 42% | – | – | – | – |
| NCCCC1(CCCN)CCc2cccc(O)c2C1 | – | – | – | – | 3.16 nM | 126 nM | 10000 nM | Ki [12]: 2 nM; Ki [13]: 316 nM; Ki [14]: 12600 nM |
